Screening results from PubChem BioAssay.
The list is not random: actives were taken first. Their share in the collection is about 3%.
TRPC4 inh: inhibitors of mouse TRPC4 channel | Q9QUQ5 | HEK293 TRPC4beta/mu-opioid, DAMGO-evoked Fluo4 calcium flux; active compounds read low | B-score at 10 µM | 0.39% of 300,000 active;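 active means B-score over 3 SD under the library average, no early fluorescence shift, positive overall ratio signal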
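Assay system: HEK293 cells with stable TRPC4beta plus mu-opioid receptor expression; Probe or stimulus: DAMGO in two steps, submaximal then maximal; Dosing: single-point compound dosing; Measured by: Fluo4 calcium-dye fluorescence, kinetic read; Read-out basis: B score from integrated Fluo4 fluorescence ratio.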
TRPC6 inhibitor: blocks the mouse TRPC6 cation channel | B-score at 10 µM | HEK293-TRPC6, membrane potential dye, ACh-evoked depolarization; active compounds read low | AID 2553 | 1.1% of 310,000 active;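 active means B-score under library mean minus 3 SD, initial fluorescence not abnormally high, positive integrated signal ratio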;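 further: B-score derived from integrated fluorescence ratio over the kinetic read; more negative B-score means stronger inhibition of depolarization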
Target sequence (Q61143 whole entry, looked up): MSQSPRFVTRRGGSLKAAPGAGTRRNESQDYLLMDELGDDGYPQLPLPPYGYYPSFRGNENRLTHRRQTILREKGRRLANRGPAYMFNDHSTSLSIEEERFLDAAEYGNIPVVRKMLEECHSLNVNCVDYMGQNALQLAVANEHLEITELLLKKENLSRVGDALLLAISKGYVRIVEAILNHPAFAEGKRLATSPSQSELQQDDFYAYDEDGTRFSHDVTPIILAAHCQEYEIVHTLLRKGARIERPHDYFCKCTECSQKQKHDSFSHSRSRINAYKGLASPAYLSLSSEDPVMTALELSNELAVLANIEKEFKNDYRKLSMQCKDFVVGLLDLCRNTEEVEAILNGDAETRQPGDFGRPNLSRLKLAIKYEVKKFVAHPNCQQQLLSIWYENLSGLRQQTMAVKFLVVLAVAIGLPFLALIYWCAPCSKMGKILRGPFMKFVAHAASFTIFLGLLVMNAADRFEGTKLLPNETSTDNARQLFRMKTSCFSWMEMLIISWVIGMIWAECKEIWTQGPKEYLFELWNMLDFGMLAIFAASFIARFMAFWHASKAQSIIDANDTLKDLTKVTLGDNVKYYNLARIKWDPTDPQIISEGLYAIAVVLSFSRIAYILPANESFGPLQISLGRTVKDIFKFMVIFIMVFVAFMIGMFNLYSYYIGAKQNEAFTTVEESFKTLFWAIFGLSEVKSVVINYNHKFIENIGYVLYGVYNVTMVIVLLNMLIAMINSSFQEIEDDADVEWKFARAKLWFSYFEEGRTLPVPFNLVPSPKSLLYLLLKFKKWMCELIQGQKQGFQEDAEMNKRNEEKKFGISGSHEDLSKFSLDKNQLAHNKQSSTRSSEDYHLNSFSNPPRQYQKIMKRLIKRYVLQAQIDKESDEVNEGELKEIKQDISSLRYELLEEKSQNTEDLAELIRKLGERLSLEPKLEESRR
TRPC6 activator: activators of mouse TRPC6 channel. Q61143. B-score at 10 µM. HEK293-TRPC6 membrane potential dye fluorescence; active compounds read high. AID 2550. 0.13% of 310,000 active;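 active means B-score of the integrated fluorescence ratio above library mean plus 3 SD, and starting fluorescence ratio within library mean plus 5 SD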;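 further: higher score means more depolarization so channel activation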
TRPC4 potent: allosteric potentiators of mouse TRPC4 channel | Q9QUQ5 | AID 2227 | HEK293 TRPC4beta/mu-opioid, DAMGO EC20, Fluo-4 Ca2+ flux; active compounds read high | B-score at 10 µM | 0.42% of 310,000 active;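 active means B-score of calcium response area above 5 SD of library B-scores, with initial fluorescence ratio within 5 SD of library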;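 further: B-score of integrated fluorescence ratio over time as area under calcium response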
Kir21 inh: inhibitors of mouse Kir2.1 inward-rectifier potassium channel; 0.85% of 310,000 active; P35561; HEK293-Kir2.1, FluxOR thallium flux fluorescence; active compounds read low; B-score at 10 µM;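 active means fluorescence ratio B-score at or below minus 3 SD of library scores, with starting-brightness B-score within 2 SD, cut at about -4.2 in these data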;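 further: channel flux triggered by added potassium and thallium sulfate stimulus; B-score of peak minus minimum fluorescence over baseline after thallium stimulus; more negative B-score means stronger Kir2.1 block with less thallium influx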
TRPC4 agonist: activators of mouse TRPC4 channel | HEK293 TRPC4beta/mu-opioid, Fluo4 calcium fluorescence; active compounds read high | B-score at 10 µM | 0.49% of 310,000 active | AID 2237;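 active means B-score above 5 SD of library B-scores, and initial fluorescence ratio not above library mean plus 5 SD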;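 further: positive B-score marks a calcium rise read as TRPC4 activation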
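Technique: kinetic Fluo4 calcium fluorescence; Test system: TRPC4beta and mu-opioid receptor HEK293 stable cells; Measure: B-scored integrated calcium fluorescence ratio; Benchmarks: low control buffer alone, high control maximal DAMGO; Schedule: 45 min room-temperature Fluo4 loading, 110 s read.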
Numbers without * were called inactive; i = inactive; . = not tested or not shown.

SMILES	TRPC4 inh	TRPC6 inhibitor	TRPC6 activator	TRPC4 potent	Kir21 inh	TRPC4 agonist
Cc1cc(NS(=O)(=O)c2ccc(NC(=O)COc3ccc(Cl)c(C)c3)cc2)no1	-6*	i	i	i	1.6	i
COC(=O)c1cc(Cl)c(NC(=O)c2cc3ccccc3o2)cc1OC	.	i	i	i	0.01	i
O=C(O)c1nccnc1C(=O)Nc1ccc(S(=O)(=O)N2CCOCC2)cc1	i	i	i	i	1.6	i
N#Cc1cc([N+](=O)[O-])cnc1N(CCO)CCO	i	i	i	i	-0.8	i
N#CC1=C(SCc2ccccc2)NC(=O)CC1c1cccc(O)c1 (stereo unspecified)	i	i	i	i	-1.6	i
CCSc1nnc2ccc(-c3ccc(C)cc3)nn12	i	i	i	i	0.64	i
CN(C)C(CNS(=O)(=O)c1ccc(F)cc1)c1cccnc1 (stereo unspecified)	i	i	i	i	-0.27	i
O=S(=O)(Nc1ccc(S(=O)(=O)Nc2cccc3ccccc23)cc1)c1ccccc1	i	i	i	15*	2.9	i
COc1cccc(NC(=O)CCC(=O)N2CC(C)Oc3ccc(C)cc32)c1 (stereo unspecified)	-7*	i	i	i	0.84	i
CC1CCCCN1C(=O)COC(=O)c1cc([N+](=O)[O-])ccc1N (stereo unspecified)	i	i	i	i	0.63	i
O=C(OCC1CCNCC1)c1ccc2c(c1)OCO2	i	i	i	i	0.02	62*
O=C(NCc1ccccc1)C1=C[C@H](c2ccc(Br)cc2)C[C@H](OCc2ccc(CO)cc2)O1	i	i	i	15*	0.01	i
CCCn1c(SCC(=O)c2c(C)[nH]c(C)c2C(=O)OCC)nc2ccccc21	i	i	i	i	-4.3*	i
COc1ccccc1Nc1cc(C(=O)NCCCN2CCOCC2)c2ccccc2n1	i	i	i	i	-1.6	i
CN1CCN(CC#CCn2c3ccccc3c3ccccc32)CC1	i	i	i	16*	-7.1*	i
Cc1c(Cl)cccc1NC(=S)NCc1cccn1C	-6*	i	i	i	0.23	i
CCN1CCN(c2c(Cl)cccc2NC(=O)c2cc3ccccc3o2)CC1	i	i	i	23*	-1.5	i
Cc1c(C(=O)N2CCCC2)oc2c1-c1nn(CC(=O)NCCCN3CCCCC3C)cc1CC2 (stereo unspecified)	i	i	i	i	0.14	i
O=C(NC12CC3CC(CC(C3)C1)C2)c1ccc([N+](=O)[O-])cc1	i	i	i	i	-0.55	i
Nc1c2c(nc3ccc(Br)cc13)N(C1CCCCC1)CC2	i	-7.4*	18*	i	-0.18	i
CC(=O)c1ccc(N2CCN(c3ccc(S(=O)(=O)NCCCN(C)C)cc3[N+](=O)[O-])CC2)cc1	i	i	i	26*	-2	i
CN1CCCC1CCNS(=O)(=O)c1ccc(Br)cc1 (stereo unspecified)	i	i	i	i	-0.82	i
CC(C)CN(CCCNC(=O)CC1Oc2ccccc2NC1=O)CC(C)C (stereo unspecified)	i	i	i	i	0.73	i
Cc1onc(-c2ccccc2)c1C(=O)NNC(=S)NC(=O)c1ccc(Br)cc1	i	i	i	i	1.8	250*
CC(C)[C@@H](C(=O)NC1CCN(Cc2ccccc2)CC1)N1C(=O)N2CCc3c([nH]c4ccccc34)[C@@]2(C)C1=O	i	i	i	i	-1.1	i
SMILES	TRPC4 inh	TRPC6 inhibitor	TRPC6 activator	TRPC4 potent	Kir21 inh	TRPC4 agonist
COc1cc(Br)cc2cc(C(=O)N3CCN(c4ccccn4)CC3)c(=O)oc12	i	i	i	i	2.6	i
CN(C)CCNC(=O)c1scc2c1CCCC2	i	i	i	i	-1.2	142*
c1ccc(-c2nc(NCc3cccnc3)c3ccccc3n2)cc1	-6*	i	i	i	-1.5	i
CCCC(C)NCC(=O)Nc1ccccc1-c1ccccc1 (stereo unspecified)	i	i	i	i	-4.5*	i
Cc1ccc(C)c(-n2c(SCC(=O)NC(C(=O)O)C(C)C)nnc2-c2cccc(Cl)c2)c1 (stereo unspecified)	i	i	i	i	0.47	i
Cc1cccc(C)c1-n1cccc1/C=C1\SC(=S)N(c2cccc(C(=O)O)c2)C1=O	-7*	i	i	i	1	i
Cc1nnc(SCC(=O)Nc2c(C)n(C)n(-c3ccccc3)c2=O)n1Cc1ccccc1	i	i	i	i	0	i
COc1ccccc1N1CCN(CC(=O)Nc2nccs2)CC1	i	i	i	i	-0.43	i
COc1cccc(CC(=O)Nc2ccccc2C(=O)N2CCOCC2)c1	i	i	i	i	0	i
CCN(CC(=O)Nc1c(F)cccc1F)C(=O)C1=COCCO1	i	i	i	i	0.88	i
COc1nc(N=C(N)N)nc2ccc(C)cc12	-5*	i	i	i	-0.06	i
O=C(NCc1ccccc1)c1ccc2c(c1)C(=O)N(Cc1cccnc1)C2=O	i	i	i	i	-0.19	i
CCCCc1c(C)c(C#N)c2nc3ccccc3n2c1NCCN(C)C	i	i	i	i	1.8	i
O=C(Nc1ccnn1C1CCN(C(=O)c2cccc(C(F)(F)F)c2)CC1)C1CC1	i	i	i	i	-0.15	i
CCOC(=O)c1cc(C)[nH]c(=O)c1C#N	i	i	i	10*	-0.64	i
N#CCCn1cc(CNCc2ccccc2)c(-c2cccc([N+](=O)[O-])c2)n1	-6*	i	i	i	0.02	i
O=C(O)CCc1cc(I)c(Oc2ccc(O)c(I)c2)c(I)c1	i	i	i	i	-0.74	59*
Cc1ccc(-n2nc3c(=O)n(CCCC(=O)NCc4cccc(F)c4)nc(C)c3c2C)cc1	i	i	i	i	-0.05	i
O=c1ccc(OCCOc2ccccc2)nn1-c1ccccc1	i	i	i	17*	0.07	i
CC(C)CNC(=O)c1cccc(NC(=O)C(C)C)c1	i	i	i	i	0.05	i
